Series [1] is described as follows: Drug level in Sprague-Dawley rat urine treated with oxprenolol hydrochloride at 20 mg/kg, ip measured after 24 hrs by GC-CIMS analysis. The class given is ADME, organism-based. Further details: dose 20 mg/kg, route intraperitoneal. The settings on record: in vivo. In outline: (§1)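 Six male Sprague-Dawley rats (120 g) were given oxprenolol hydrochloride ip at 20 mg/kg (4 mg/mL in sterile isotonic water). Urine was collected over 24 h in metabolic cages and pooled, then incubated overnight at 37 °C with 9200 units β-glucuronidase in pH 5.0 acetate buffer. Extract was methylated with diazomethane and TFA-derivatized. GC-CIMS monitored QM ions; isomer ratio was taken from the total ion current tracings.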

Series [2] can be described thus: Drug level in Sprague-Dawley rat urine treated with oxprenolol hydrochloride at 20 mg/kg, ip measured after 24 hrs by GC-CIMS analysis in presence of beta-glucuronidase and CH2N2. In kind it is ADME, organism-based. The arrangement: dose 20 mg/kg, route intraperitoneal. To be noted: in vivo. In outline: as §1

The structures appear in SMILES notation.

The values that follow come from ChEMBL document CHEMBL3244000, “Aromatic hydroxylation of beta-adrenergic antagonists. Formation of 4'- and 5'-hydroxy-1-(isopropylamino)-3-[2'-allyloxy)phenoxy]-2-propanol from oxprenolol” (J Med Chem, 1979).

Consider `C=CCOc1cc(O)ccc1OCC(O)CNC(C)C` (centres undefined), for which the Drug excretion result in series [1] is “metabolite_detected”. Same read-out and setting: the result for `C=CCOc1ccc(O)cc1OCC(O)CNC(C)C` (centres undefined) reads “metabolite_detected”.

As to `C=CCOc1cc(OC)ccc1OCC(O)CNC(C)C` (centres undefined), the Drug excretion entry in series [2] is “metabolite_detected”. Regarding `C=CCOc1ccc(OC)cc1OCC(O)CNC(C)C` (centres undefined), the Drug excretion entry in series [2] is recorded as “metabolite_detected”.
